From ChEMBL document CHEMBL3763152, “Synthesis and evaluation of orally active small molecule HIV-1 Nef antagonists” (Bioorg Med Chem Lett, 2016)
Active and inactive are the calls of the source. No cut-off for these calls is given here.

Key:
[1] = Binding affinity to recombinant HIV1 Nef by SPR assay; design: species or system Human immunodeficiency virus 1
Method in brief: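 Recombinant purified Nef was immobilized on a CM5 chip, and compound was injected over a concentration range in triplicate. Binding isotherms were fitted with a heterogeneous ligand model, and KD was taken from the kinetic constants of the higher-affinity component. No binding means none seen at >50 μM compound.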

[2] = Tmax in C3H mouse at 10 mg/kg, po administered through solution of 5% N-methyl -2-pyrrolidone and 5% solutol in saline by LC-MS analysis; assay type: ADME, organism-based; conditions: in vivo
Method in brief: (§1)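 Plasma drug levels measured by LC-MS over time. Tmax, Cmax, AUClast, AUCinf, T1/2, Vss, clearance and %F were derived from the plasma concentration–time data.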

[3] = tested on: Human immunodeficiency virus 1; test: Binding affinity to recombinant HIV1 Nef N126A mutant at 10 uM by SPR assay
Method in brief: (§2)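 Wild-type, N126A and N126Q Nef were expressed in bacteria and purified to homogeneity. Each was covalently coupled to a CM5 biosensor chip. Compound was injected at a final 10 μM, in triplicate, and binding was measured by SPR on a Biacore T100.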

Mus musculus [4] = test: Acute toxicity in C3H mouse assessed as change in body weight at 2.5 mg/kg, po SID for 4 days; conditions: in vivo, 96 h
[5] = AUC(last) in C3H mouse at 10 mg/kg, po administered through solution of 5% N-methyl -2-pyrrolidone and 5% solutol in saline by LC-MS analysis; assay type: ADME, organism-based; design: dose 10 mg/kg, time 0 - last, route oral; conditions: in vivo; method in brief: as §1
[6] = AUC(infinity) in C3H mouse at 2 mg/kg, iv by LC-MS analysis; assay type: ADME, organism-based; design: dose 2 mg/kg, time infinity, route intravenous; conditions: in vivo; method in brief: as §1
[7] = AUC(infinity) in C3H mouse at 10 mg/kg, po administered through solution of 5% N-methyl -2-pyrrolidone and 5% solutol in saline by LC-MS analysis; assay type: ADME, organism-based; design: dose 10 mg/kg, route oral, time infinity; conditions: in vivo; method in brief: as §1
Mus musculus [8] = test: Acute toxicity in C3H mouse assessed as body condition at 2.5 mg/kg, po SID for 4 days; conditions: in vivo, 96 h
Mus musculus [9] = test: Acute toxicity in C3H mouse assessed as overall behavior at 2.5 mg/kg, iv SID for 4 days; assay type: organism-based; conditions: in vivo, 96 h
[10] = tested on: Human immunodeficiency virus 1; test: Antiviral activity against HIV1 NL4-3 infected in TZM-bl cells incubated for 3 hrs measured after 48 hrs by luciferase reporter gene assay; assay type: functional, organism-based; conditions: Human immunodeficiency virus 1, NL4-3, TZM-bl
Method in brief: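 TZM-bl reporter cells carry a luciferase gene driven by the HIV-1 LTR. Cells were infected short-term with HIV-1, and Nef-dependent infectivity was read out by luciferase. IC50 was derived from this read-out.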

[11] = Volume of distribution at steady state in C3H mouse at 2 mg/kg, iv by LC-MS analysis; assay type: ADME, organism-based; conditions: in vivo, read-out: Vdss; method in brief: as §1
[12] = Oral bioavailability in C3H mouse at 10 mg/kg administered through solution of 5% N-methyl -2-pyrrolidone and 5% solutol in saline by LC-MS analysis; assay type: ADME, organism-based; conditions: in vivo; method in brief: as §1
[13] = tested on: Human immunodeficiency virus 1; test: Binding affinity to recombinant HIV1 Nef N126Q mutant at 10 uM by SPR assay; method in brief: as §2
[14] = Cytotoxicity against human TZM-bl cells by Cell Titer Blue assay; assay type: cell-based
Method in brief: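 TZM-bl reporter cells were treated with compound and viability was read by Cell Titer Blue. CC50 is the concentration giving 50% loss of viability.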

[15] = Half life in C3H mouse at 2 mg/kg, iv by LC-MS analysis; assay type: ADME, organism-based; conditions: in vivo; method in brief: as §1
[16] = Cmax in C3H mouse at 2 mg/kg, iv by LC-MS analysis; assay type: ADME, organism-based; design: dose 2 mg/kg, route intravenous; conditions: in vivo; method in brief: as §1
[17] = Cmax in C3H mouse at 10 mg/kg, po administered through solution of 5% N-methyl -2-pyrrolidone and 5% solutol in saline by LC-MS analysis; assay type: ADME, organism-based; design: dose 10 mg/kg, route oral; conditions: in vivo; method in brief: as §1
[18] = AUClast in C3H mouse at 2 mg/kg, iv by LC-MS analysis; assay type: ADME, organism-based; design: dose 2 mg/kg, route intravenous, time 0 - last; conditions: in vivo; method in brief: as §1
[19] = Clearance in C3H mouse at 2 mg/kg, iv by LC-MS analysis; assay type: ADME, organism-based; conditions: in vivo; method in brief: as §1
Mus musculus [20] = test: Acute toxicity in C3H mouse assessed as body condition at 5 mg/kg, iv SID for 4 days; assay type: organism-based; conditions: in vivo, 96 h
Mus musculus [21] = test: Acute toxicity in C3H mouse assessed as change in body weight at 10 mg/kg, po BID for 4 days; assay type: organism-based; conditions: in vivo, 96 h
[22] = Cytotoxicity against human U87MG cells expressing CD4 and CXCR4 up to 10 uM by Cell Titer Blue assay; assay type: cell-based; conditions: u-87mg atcc
Mus musculus [23] = test: Acute toxicity in C3H mouse assessed as overall behavior at 5 mg/kg, iv SID for 4 days; assay type: organism-based; conditions: in vivo, 96 h
[24] = Tmax in C3H mouse at 10 mg/kg, po administered through suspension of 0.5% w/v sodium-carboxymethyl cellulose with 0.1% v/v Tween80 by LC-MS analysis; assay type: ADME, organism-based; conditions: in vivo; method in brief: as §1
Mus musculus [25] = test: Acute toxicity in C3H mouse assessed as overall behavior at 10 mg/kg, po BID for 4 days; assay type: organism-based; conditions: in vivo, 96 h
[26] = AUC(infinity) in C3H mouse at 10 mg/kg, po administered through suspension of 0.5% w/v sodium-carboxymethyl cellulose with 0.1% v/v Tween80 by LC-MS analysis; assay type: ADME, organism-based; design: dose 10 mg/kg, route oral, time infinity; conditions: in vivo; method in brief: as §1
Mus musculus [27] = test: Acute toxicity in C3H mouse assessed as change in body weight at 50 mg/kg, po SID for 5 days; assay type: organism-based; conditions: in vivo, 120 h
Mus musculus [28] = test: Acute toxicity in C3H mouse assessed as body condition at 10 mg/kg, po BID for 4 days; assay type: organism-based; conditions: in vivo, 96 h
Mus musculus [29] = test: Acute toxicity in C3H mouse assessed as overall behavior at 50 mg/kg, po SID for 5 days; assay type: organism-based; conditions: in vivo, 120 h
[30] = Cmax in C3H mouse at 10 mg/kg, po administered through suspension of 0.5% w/v sodium-carboxymethyl cellulose with 0.1% v/v Tween80 by LC-MS analysis; assay type: ADME, organism-based; design: dose 10 mg/kg, route oral; conditions: in vivo; method in brief: as §1
[31] = AUC(last) in C3H mouse at 10 mg/kg, po administered through suspension of 0.5% w/v sodium-carboxymethyl cellulose with 0.1% v/v Tween80 by LC-MS analysis; assay type: ADME, organism-based; design: dose 10 mg/kg, route oral, time 0 - last; conditions: in vivo; method in brief: as §1
Mus musculus [32] = test: Acute toxicity in C3H mouse assessed as change in body weight at 5 mg/kg, po SID for 4 days; conditions: in vivo, 96 h
Mus musculus [33] = test: Acute toxicity in C3H mouse assessed as body condition at 50 mg/kg, po SID for 5 days; assay type: organism-based; conditions: in vivo, 120 h
U-87MG ATCC = test: Inhibition of Nef-dependent HIV1 NL4-3 replication infected in human U87MG cells expressing CD4 and CXCR4 at 3 uM incubated for 1 hr measured after 4 days by immunoassay; assay type: cell-based; conditions: Human immunodeficiency virus 1
Method in brief: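 U87MG/CD4/CXCR4 cells received compound at 3 μM final; wild-type or ΔNef HIV-1 NL4-3 was added one hour later. Replication was measured at 4 days as p24 Gag by AlphaLISA ELISA and expressed as percent of DMSO control, mean ± S.E., n=4.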

[34] = tested on: Human immunodeficiency virus 1; test: Binding affinity to recombinant HIV1 Nef at >50 uM by SPR assay
Mus musculus [35] = test: Acute toxicity in C3H mouse assessed as body condition at 100 mg/kg, po SID for 12 days; assay type: organism-based; conditions: in vivo, 288 h
Mus musculus [36] = test: Acute toxicity in C3H mouse assessed as overall behavior at 100 mg/kg, po SID for 12 days; assay type: organism-based; conditions: in vivo, 288 h
Mus musculus [37] = test: Acute toxicity in C3H mouse assessed as change in body weight at 100 mg/kg, po SID for 12 days; assay type: organism-based; conditions: in vivo, 288 h

SMILES | Kd [1] [µM] | Tmax [2] [min] | Activity [3] | AUC(0-t) [5] [ng·h/mL] | AUC(0-inf) [6] [ng·h/mL] | AUC(0-inf) [7] [ng·h/mL] | IC50 [10] [µM] | Vd [11] [L/kg] | bioavailability [12] [%] | Activity [13] | CC50 [14] [µM] | half-life [15] [min] | Cmax [16] [ng/mL] | Cmax [17] [ng/mL] | AUC(0-t) [18] [ng·h/mL] | clearance [19] [mL/min/kg] | Activity [22] | Tmax [24] [min] | AUC(0-inf) [26] [ng·h/mL] | inhibition (U-87MG ATCC) | further results
NC(=S)n1nc(-c2ccc([N+](=O)[O-])cc2)c(/N=N/c2cccc(Cl)c2)c1O | 0.0819 | 30 | inactive | 963 | 9790 | 1020 | 2.53 | 0.37 | 2 | inactive | 10 | 128 | 3960 | 418 | 9780 | 3.41 |  |  |  |  | Activity (Mus musculus [4]): Non-toxic; Activity (Mus musculus [8]): Non-toxic; Activity (Mus musculus [9]): Non-toxic
NC(=S)n1nc(-c2ccc([N+](=O)[O-])cc2)c(CCc2cccc(Cl)c2)c1O | 0.159 | 15 | inactive | 6300 | 2150 | 6430 | 0.69 | 0.83 | 53 | inactive | > 10 |  | 4420 | 2370 | 2130 | 13.5 | Non-toxic | 30 | 9480 | Active | Activity (Mus musculus [20]): Non-toxic; Activity (Mus musculus [21]): Non-toxic; Activity (Mus musculus [23]): Non-toxic; Activity (Mus musculus [25]): Non-toxic; Activity (Mus musculus [27]): Non-toxic; Activity (Mus musculus [28]): Non-toxic; Activity (Mus musculus [29]): Non-toxic; Cmax [30]: 5610 ng/mL; AUC(0-t) [31]: 9030 ng·h/mL; Activity (Mus musculus [32]): Non-toxic; Activity (Mus musculus [33]): Non-toxic
O=[N+]([O-])c1ccc(-c2n[nH]c(O)c2CCc2cccc(Cl)c2)cc1 |  |  |  |  |  |  | > 10 |  |  |  | > 10 |  |  |  |  |  | Non-toxic |  |  | inactive | Activity [34]: inactive
O=[N+]([O-])c1ccc(-c2n[nH]c(O)c2Cc2cccc(Cl)c2)cc1 |  |  |  |  |  |  | > 10 |  |  |  | > 10 |  |  |  |  |  | Non-toxic |  |  | inactive | Activity [34]: inactive
NC(=S)n1nc(-c2ccc([N+](=O)[O-])cc2)c(Cc2cccc(Cl)c2)c1O | 0.15 | 60 | inactive | 18600 | 3000 | 18800 | 3.54 | 0.79 | 100 | inactive | > 10 | 94.8 | 2800 | 5810 | 2960 | 8.56 | Non-toxic | 30 | 11500 | Active | Activity (Mus musculus [35]): Non-toxic; Cmax [30]: 3400 ng/mL; AUC(0-t) [31]: 10700 ng·h/mL; Activity (Mus musculus [36]): Non-toxic; Activity (Mus musculus [37]): Non-toxic
